# Data as given in publication PMC8177775 (Cancer Science, 2021).
# Entries after “also recorded” stand apart in the source; their conditions may differ.
# Tested on: Japanese patients with solid tumors
# Experiment: Phase I dose-escalation study: safety, tolerability, DLT and MTD
# Assay type: in vivo, human
# Conditions: for Dose-limiting toxicities (DLTs): cycle 1
# Summary of the method: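 Oral test compound (tosylate salt) was given QD on days 1–21 of 28-day cycles in cohorts of 3–6 patients at 60, 90 or 120 mg. Escalation used a modified continual reassessment method (Bayesian logistic regression, escalation with overdose control). DLT window was cycle 1 (28 days). AEs were coded with MedDRA 18.0 and graded by CTCAE v4.0 (Japanese). Analysis covered patients receiving ≥1 dose.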
# [1] = Cohort 1 60 mg/d (n = 3), All grades
# [2] = Cohort 1 60 mg/d (n = 3), Grade ≥ 3
# [3] = Cohort 2 90 mg/d (n = 11), All grades
# [4] = Cohort 2 90 mg/d (n = 11), Grade ≥ 3
# [5] = Cohort 3 120 mg/d (n = 4), All grades
compound,measurement,setting,value
"CC1(C)CCC2(CC1)N[C@@H](C(=O)N[C@@H]1CC[C@@H](C(N)=O)OC1)[C@H](c1ccnc(Cl)c1F)[C@]21C(=O)Nc2cc(Cl)ccc21 [milademetan, Milademetan]",Dose interruptions,60 mg/day,2 n
same,Dose interruptions,90 mg/day,5 n
same,Dose interruptions,120 mg/day,3 n
same,Dose-limiting toxicities (DLTs),120 mg/day cohort,three events of platelet count decreased and one nausea; also recorded: Four DLTs were observed in four patients
same,Dose-limiting toxicities (DLTs),60-mg and 90-mg cohorts,No DLTs occurred
same,TEAE: Alanine aminotransferase increased,[1],1 (33.3) n (%)
same,TEAE: Anemia,[1],0 (0.0) n (%)
same,TEAE: Aspartate aminotransferase increased,[1],0 (0.0) n (%)
same,TEAE: Constipation,[1],2 (66.7) n (%)
same,TEAE: Decreased appetite,[1],2 (66.7) n (%)
same,TEAE: Diarrhea,[1],0 (0.0) n (%)
same,TEAE: Disease progression,[1],0 (0.0) n (%)
same,TEAE: Fatigue,[1],2 (66.7) n (%)
same,TEAE: Hypoalbuminemia,[1],1 (33.3) n (%)
same,TEAE: Hyponatremia,[1],0 (0.0) n (%)
same,TEAE: Hypophosphataemic rickets,[1],0 (0.0) n (%)
same,TEAE: Jaundice cholestatic,[1],0 (0.0) n (%)
same,TEAE: Lymphangiosis carcinomatosa,[1],1 (33.3) n (%)
same,TEAE: Lymphocyte count decreased,[1],1 (33.3) n (%)
same,TEAE: Nausea,[1],3 (100.0) n (%)
same,TEAE: Neutrophil count decreased,[1],0 (0.0) n (%)
same,TEAE: Platelet count decreased,[1],0 (0.0) n (%)
same,TEAE: Pyrexia,[1],0 (0.0) n (%)
same,TEAE: Sepsis,[1],0 (0.0) n (%)
same,TEAE: Urinary tract infection,[1],0 (0.0) n (%)
same,TEAE: Vomiting,[1],0 (0.0) n (%)
same,TEAE: White blood cell count decreased,[1],1 (33.3) n (%)
same,TEAE: Alanine aminotransferase increased,[2],0 (0.0) n (%)
same,TEAE: Anemia,[2],0 (0.0) n (%)
same,TEAE: Aspartate aminotransferase increased,[2],0 (0.0) n (%)
same,TEAE: Constipation,[2],0 (0.0) n (%)
same,TEAE: Decreased appetite,[2],0 (0.0) n (%)
same,TEAE: Diarrhea,[2],0 (0.0) n (%)
same,TEAE: Disease progression,[2],0 (0.0) n (%)
same,TEAE: Fatigue,[2],0 (0.0) n (%)
same,TEAE: Hypoalbuminemia,[2],0 (0.0) n (%)
same,TEAE: Hyponatremia,[2],0 (0.0) n (%)
same,TEAE: Hypophosphataemic rickets,[2],0 (0.0) n (%)
same,TEAE: Jaundice cholestatic,[2],0 (0.0) n (%)
same,TEAE: Lymphangiosis carcinomatosa,[2],1 (33.3) n (%)
same,TEAE: Lymphocyte count decreased,[2],0 (0.0) n (%)
same,TEAE: Nausea,[2],0 (0.0) n (%)
same,TEAE: Neutrophil count decreased,[2],0 (0.0) n (%)
same,TEAE: Platelet count decreased,[2],0 (0.0) n (%)
same,TEAE: Pyrexia,[2],0 (0.0) n (%)
same,TEAE: Sepsis,[2],0 (0.0) n (%)
same,TEAE: Urinary tract infection,[2],0 (0.0) n (%)
same,TEAE: Vomiting,[2],0 (0.0) n (%)
same,TEAE: White blood cell count decreased,[2],0 (0.0) n (%)
same,TEAE: Alanine aminotransferase increased,[3],1 (9.1) n (%)
same,TEAE: Anemia,[3],7 (63.6) n (%)
same,TEAE: Aspartate aminotransferase increased,[3],2 (18.2) n (%)
same,TEAE: Constipation,[3],2 (18.2) n (%)
same,TEAE: Decreased appetite,[3],6 (54.5) n (%)
same,TEAE: Diarrhea,[3],3 (27.3) n (%)
same,TEAE: Disease progression,[3],0 (0.0) n (%)
same,TEAE: Fatigue,[3],6 (54.5) n (%)
same,TEAE: Hypoalbuminemia,[3],6 (54.5) n (%)
same,TEAE: Hyponatremia,[3],3 (27.3) n (%)
same,TEAE: Hypophosphataemic rickets,[3],1 (9.1) n (%)
same,TEAE: Jaundice cholestatic,[3],1 (9.1) n (%)
same,TEAE: Lymphangiosis carcinomatosa,[3],0 (0.0) n (%)
same,TEAE: Lymphocyte count decreased,[3],1 (9.1) n (%)
same,TEAE: Nausea,[3],7 (63.6) n (%)
same,TEAE: Neutrophil count decreased,[3],3 (27.3) n (%)
same,TEAE: Platelet count decreased,[3],8 (72.7) n (%)
same,TEAE: Pyrexia,[3],3 (27.3) n (%)
same,TEAE: Sepsis,[3],0 (0.0) n (%)
same,TEAE: Urinary tract infection,[3],1 (9.1) n (%)
same,TEAE: Vomiting,[3],3 (27.3) n (%)
same,TEAE: White blood cell count decreased,[3],6 (54.5) n (%)
same,TEAE: Alanine aminotransferase increased,[4],1 (9.1) n (%)
same,TEAE: Anemia,[4],3 (27.3) n (%)
same,TEAE: Aspartate aminotransferase increased,[4],0 (0.0) n (%)
same,TEAE: Constipation,[4],0 (0.0) n (%)
same,TEAE: Decreased appetite,[4],0 (0.0) n (%)
same,TEAE: Diarrhea,[4],0 (0.0) n (%)
same,TEAE: Disease progression,[4],0 (0.0) n (%)
same,TEAE: Fatigue,[4],0 (0.0) n (%)
same,TEAE: Hypoalbuminemia,[4],0 (0.0) n (%)
same,TEAE: Hyponatremia,[4],1 (9.1) n (%)
same,TEAE: Hypophosphataemic rickets,[4],1 (9.1) n (%)
same,TEAE: Jaundice cholestatic,[4],1 (9.1) n (%)
same,TEAE: Lymphangiosis carcinomatosa,[4],0 (0.0) n (%)
same,TEAE: Lymphocyte count decreased,[4],0 (0.0) n (%)
same,TEAE: Nausea,[4],0 (0.0) n (%)
same,TEAE: Neutrophil count decreased,[4],0 (0.0) n (%)
same,TEAE: Platelet count decreased,[4],1 (9.1) n (%)
same,TEAE: Pyrexia,[4],0 (0.0) n (%)
same,TEAE: Sepsis,[4],0 (0.0) n (%)
same,TEAE: Urinary tract infection,[4],1 (9.1) n (%)
same,TEAE: Vomiting,[4],0 (0.0) n (%)
same,TEAE: White blood cell count decreased,[4],0 (0.0) n (%)
same,TEAE: Alanine aminotransferase increased,[5],2 (50.0) n (%)
same,TEAE: Anemia,[5],2 (50.0) n (%)
same,TEAE: Aspartate aminotransferase increased,[5],2 (50.0) n (%)
same,TEAE: Constipation,[5],1 (25.0) n (%)
same,TEAE: Decreased appetite,[5],3 (75.0) n (%)
same,TEAE: Diarrhea,[5],2 (50.0) n (%)
same,TEAE: Disease progression,[5],1 (25.0) n (%)
same,TEAE: Fatigue,[5],1 (25.0) n (%)
same,TEAE: Hypoalbuminemia,[5],1 (25.0) n (%)
same,TEAE: Hyponatremia,[5],2 (50.0) n (%)
